Measured values collected from several papers.
Each line is one published result; the experiments were not run side by side.

For CC(C)C[C@@H]1NC(=O)[C@@H](N(C)C(=O)[C@H](CC2CCC2)NC(=O)[C@@H]2C[C@@H](F)CN2C(=O)C2(C(F)(F)F)CC(F)(F)C2)CCCCNC(=O)C2(CC2)NC(=O)[C@H](Cc2cc(Cl)ccc2Cl)N(C)C1=O, the GI50 was 13 nM (NCI-H69; cell growth or viability; MTT; 5 days).
CCNCCCn1c2c(c3cc(OC)c(OC)cc3c1=O)C(=O)c1cc3c(nc1-2)OCO3 gave an IC50 of 122 nM (TC-71; cell growth or viability; MTS; 72 h).
For O=C(O)c1cn(C2CC2)c2cc(N3CCNCC3)c(F)cc2c1=O, the MIC was 0.03 µM (Salmonella enterica; microbial growth; broth dilution; TYPHIMURIUM).
With O=C(O)c1cn(C2CC2)c2cc(N3CCNCC3)c(F)cc2c1=O the MIC was 4 µM (Salmonella enterica; microbial growth; ATCC13311).
C=C/C=C(\C)CC[C@@H]1C[C@@H](O)CC(=O)O1 gave an MIC of 128 µg/mL (Bacillus cereus; microbial growth; broth dilution; ATCC10876).
CC(=O)OCC1=C(C(=O)O)N2C(=O)[C@@H](NC(=O)Cc3cccs3)[C@H]2SC1 gave an MIC of under 127 µg/mL (Salmonella enterica; microbial growth; broth dilution; TYPHIMURIUM).
COc1cc2c3c(n(CCCN4CCOCC4)c(=O)c2cc1OC)-c1nc2c(cc1C3=O)OCO2 gave an IC50 of 905 nM (RPMI-8226; cell growth or viability; MTS; 72 h).
C=CC(=O)NC1CCN(c2ncc3ncnc(Nc4ccc(Oc5ccc6c(c5)ncn6C)c(C)c4)c3n2)CC1 has an EC50 of 20.8 nM (AU565; cell growth or viability).
